Data reported in ChEMBL document CHEMBL1142719 (J Med Chem, 2005).
pKi: −log10 of the molar value.

Assays:
[1] = target: T1, Adenosine receptor A3 (Homo sapiens) (UniProt P0DMS8); experiment: Relative activation of human Adenosine A3 receptor expressed in CHO cells at 10 uM treatment compared to 10 uM Cl-IB-MECA; format: functional, cell-based
T1 sequence (whole entry): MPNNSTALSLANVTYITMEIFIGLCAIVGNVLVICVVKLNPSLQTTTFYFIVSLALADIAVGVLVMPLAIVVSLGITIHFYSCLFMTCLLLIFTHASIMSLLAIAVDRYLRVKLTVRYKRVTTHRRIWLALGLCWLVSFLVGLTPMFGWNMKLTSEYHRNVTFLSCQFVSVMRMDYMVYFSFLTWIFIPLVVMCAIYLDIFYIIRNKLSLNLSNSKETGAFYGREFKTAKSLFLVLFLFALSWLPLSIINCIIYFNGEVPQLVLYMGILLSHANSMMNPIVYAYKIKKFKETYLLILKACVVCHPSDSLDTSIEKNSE

Adenosine receptor A2a [2] = target: T2, Adenosine receptor A2a (Homo sapiens, UniProt P29274); experiment: Displacement of [3H]-CGS- 21680 from human Adenosine A2A receptor expressed in CHO cells at 10 uM; format: cell-based
T2 sequence (P29274 whole entry): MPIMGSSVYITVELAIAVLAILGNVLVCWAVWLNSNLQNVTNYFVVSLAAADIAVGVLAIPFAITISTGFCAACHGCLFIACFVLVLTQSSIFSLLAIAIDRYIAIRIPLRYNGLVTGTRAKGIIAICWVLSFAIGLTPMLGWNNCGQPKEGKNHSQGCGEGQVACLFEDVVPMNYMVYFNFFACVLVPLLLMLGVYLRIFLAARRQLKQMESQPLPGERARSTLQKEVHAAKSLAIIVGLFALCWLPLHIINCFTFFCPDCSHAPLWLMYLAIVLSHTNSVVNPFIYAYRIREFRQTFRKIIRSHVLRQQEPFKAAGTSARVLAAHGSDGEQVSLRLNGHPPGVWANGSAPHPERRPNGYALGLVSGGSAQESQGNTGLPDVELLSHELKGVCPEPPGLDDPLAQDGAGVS
How it was run: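 Human A2A receptor stably expressed in adherent CHO cells. Competition binding used [3H]CGS 21680 as the radioligand.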

Adenosine receptor A1 = target: T3, Adenosine receptor A1 (Homo sapiens, UniProt P30542); experiment: Inhibition of [3H]R-PIA binding to human Adenosine A1 receptor expressed in CHO cells; format: cell-based
T3 sequence (P30542 whole entry): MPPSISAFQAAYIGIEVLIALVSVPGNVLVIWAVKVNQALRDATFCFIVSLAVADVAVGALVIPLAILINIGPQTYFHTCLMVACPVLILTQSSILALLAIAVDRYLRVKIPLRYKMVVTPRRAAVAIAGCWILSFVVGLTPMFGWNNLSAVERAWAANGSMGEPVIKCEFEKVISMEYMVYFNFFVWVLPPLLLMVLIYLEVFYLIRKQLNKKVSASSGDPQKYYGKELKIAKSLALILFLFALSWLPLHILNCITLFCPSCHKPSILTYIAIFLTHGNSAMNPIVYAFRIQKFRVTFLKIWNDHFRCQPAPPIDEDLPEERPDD

Adenosine receptor A3 [3] = target: T4, Adenosine receptor A3 (Homo sapiens, UniProt P0DMS8); experiment: Inhibition of [125I]-AB-MECA binding to human Adenosine A3 receptor expressed in CHO cells; format: cell-based
T4 sequence (P0DMS8 whole entry): T1 sequence (whole entry)

Adenosine receptor A2a [4] = target: T2, Adenosine receptor A2a; experiment: Inhibition of [3H]-CGS- 21680 binding to human Adenosine A2A receptor expressed in CHO cells; format: cell-based
[5] = target: T5, Adenosine receptor A2b (Homo sapiens) (UniProt P29275); experiment: Relative activation of human Adenosine A2B receptor at 10 uM treatment compared to 10 uM Cl-IB-MECA; format: functional
T5 sequence (whole entry): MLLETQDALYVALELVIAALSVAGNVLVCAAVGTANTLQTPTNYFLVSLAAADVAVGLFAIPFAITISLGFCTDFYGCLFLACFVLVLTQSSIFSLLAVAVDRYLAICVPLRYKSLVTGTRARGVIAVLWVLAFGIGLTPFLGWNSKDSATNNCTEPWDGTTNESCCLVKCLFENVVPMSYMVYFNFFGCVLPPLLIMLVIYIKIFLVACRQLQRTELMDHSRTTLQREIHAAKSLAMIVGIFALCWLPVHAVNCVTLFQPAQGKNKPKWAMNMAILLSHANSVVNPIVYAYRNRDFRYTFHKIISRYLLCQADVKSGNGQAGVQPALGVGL

Adenosine receptor A3 [6] = target: T6, Adenosine receptor A3 (Rattus norvegicus, UniProt P28647); experiment: Inhibition of [125I]AB-MECA binding to rat Adenosine A3 receptor expressed in CHO cells; format: cell-based
T6 sequence (P28647 whole entry): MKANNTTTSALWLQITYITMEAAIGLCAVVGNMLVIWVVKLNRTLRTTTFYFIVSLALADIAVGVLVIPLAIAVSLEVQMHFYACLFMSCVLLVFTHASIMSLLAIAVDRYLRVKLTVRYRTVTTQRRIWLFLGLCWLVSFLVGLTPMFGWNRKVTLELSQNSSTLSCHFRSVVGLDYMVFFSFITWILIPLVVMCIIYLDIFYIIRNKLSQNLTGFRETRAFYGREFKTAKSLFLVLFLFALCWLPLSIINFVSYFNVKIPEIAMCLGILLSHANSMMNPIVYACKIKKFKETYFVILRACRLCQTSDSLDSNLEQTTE

| Compound | Activation [1] [%] | pKi (Adenosine receptor A2a [4]) | Activation [5] [%] | other results |
| --- | --- | --- | --- | --- |
| CNC(=O)[C@@]12C[C@@H]1[C@@H](n1cnc3c(NCc4cccc(I)c4)nc(Cl)nc31)[C@H](O)[C@@H]2O | 100 | – | – | – |
| CNC(=O)[C@]12C[C@@H]1[C@@H](n1cnc3c(NC)nc(N)nc31)[C@H](O)[C@@H]2O | – | – | – | Displacement (Adenosine receptor A2a [2]): 17% |
| CNC(=O)[C@]12C[C@@H]1[C@@H](n1cnc3c(NCc4cccc(Cl)c4)nc(SC)nc31)[C@H](O)[C@@H]2O | 100 | – | – | pKi (Adenosine receptor A1): 6.21; pKi (Adenosine receptor A3 [3]): 8.82; Displacement (Adenosine receptor A2a [2]): 52% |
| OC[C@@]12C[C@@H]1[C@@H](n1cnc3c(NCc4cccc(I)c4)ncnc31)[C@H](O)[C@@H]2O | 13 | 6.07 | – | pKi (Adenosine receptor A1): 7.46; pKi (Adenosine receptor A3 [3]): 8.04 |
| CNC(=O)[C@@]12C[C@@H]1[C@@H](n1cnc3c(NC)nc(Cl)nc31)[C@H](O)[C@@H]2O | 104 | – | – | Displacement (Adenosine receptor A2a [2]): 6% |
| OC[C@@]12C[C@@H]1[C@@H](n1cnc3c(NCc4cccc(I)c4)nc(Cl)nc31)[C@H](O)[C@@H]2O | 3 | 5.80 | – | pKi (Adenosine receptor A1): 7.19; pKi (Adenosine receptor A3 [3]): 8.72 |
| OC[C@H]1O[C@@H](n2cnc3c(NCC(c4ccccc4)c4ccccc4)ncnc32)[C@H](O)[C@@H]1O | 0 | – | 70 | pKi (Adenosine receptor A3 [6]): 6.27 |
| CNC(=O)[C@]12C[C@@H]1[C@@H](n1cnc3c(NCc4cccc(Cl)c4)nc(I)nc31)[C@H](O)[C@@H]2O | – | – | – | Displacement (Adenosine receptor A2a [2]): 43% |
| OC[C@H]1O[C@@H](n2cnc3c(NCc4cccc(Cl)c4)ncnc32)[C@H](O)[C@@H]1O | 80 | – | – | pKi (Adenosine receptor A3 [3]): 8.36; pKi (Adenosine receptor A3 [6]): 7.46 |
| CNC(=O)[C@]12C[C@@H]1[C@@H](n1cnc3c(NC4CC4c4ccccc4)nc(Cl)nc31)[C@H](O)[C@@H]2O (some centres not stated) | – | 5.32 | 48 | – |
| CNC(=O)[C@@]12C[C@@H]1[C@@H](n1cnc3c(NCc4cc(Cl)ccc4OC)nc(Cl)nc31)[C@H](O)[C@@H]2O | – | 5.92 | 37 | – |
| CNC(=O)[C@]12C[C@@H]1[C@@H](n1cnc3c(NCc4cc(Cl)ccc4Cl)nc(Cl)nc31)[C@H](O)[C@@H]2O | – | 5.89 | 32 | – |
| CNC(=O)[C@]12C[C@@H]1[C@@H](n1cnc3c(NCc4ccc(N)c(I)c4)nc(Cl)nc31)[C@H](O)[C@@H]2O | – | 5.96 | – | – |
| CNC(=O)[C@]12C[C@@H]1[C@@H](n1cnc3c(NCc4cc(C#CCO)ccc4Cl)nc(Cl)nc31)[C@H](O)[C@@H]2O | 108 | – | 6 | Inhibition (Adenosine receptor A1; cho): 14%; pKi (Adenosine receptor A3 [3]): 6.66; Displacement (Adenosine receptor A2a [2]): 12% |
| CNC(=O)[C@@]12C[C@@H]1[C@@H](n1cnc3c(NCc4cccc(I)c4)ncnc31)[C@H](O)[C@@H]2O | 100 | – | – | – |
| CNC(=O)[C@]12C[C@@H]1[C@@H](n1cnc3c(NCc4cc(OC)ccc4OC)nc(Cl)nc31)[C@H](O)[C@@H]2O | 107 | – | 0 | pKi (Adenosine receptor A1): 5.80; pKi (Adenosine receptor A3 [3]): 8.85; Displacement (Adenosine receptor A2a [2]): 52% |
| CNC(=O)[C@]12C[C@@H]1[C@@H](n1cnc3c(NCc4cccc(F)c4)nc(Cl)nc31)[C@H](O)[C@@H]2O | – | 5.29 | 28 | – |
| CNC(=O)[C@]12C[C@@H]1[C@@H](n1cnc3c(NCc4cccc(C)c4)nc(Cl)nc31)[C@H](O)[C@@H]2O | – | 5.43 | 46 | – |

| Compound | Activation [1] [%] | pKi (Adenosine receptor A2a [4]) | Activation [5] [%] | other results |
| --- | --- | --- | --- | --- |
| CNC(=O)[C@H]1O[C@@H](n2cnc3c(NCc4cccc(I)c4)nc(Cl)nc32)[C@H](O)[C@@H]1O | – | – | 0 | – |
| CNc1nc(N)nc2c1ncn2[C@@H]1O[C@H](CO)[C@@H](O)[C@H]1O | 98 | – | 11 | pKi (Adenosine receptor A3 [6]): < 5.00; Displacement (Adenosine receptor A2a [2]): 15% |
| CNC(=O)[C@@]12C[C@@H]1[C@@H](n1cnc3c(NCc4cccc(Cl)c4)nc(Cl)nc31)[C@H](O)[C@@H]2O | – | 5.64 | 38 | pKi (Adenosine receptor A1): 6.59; pKi (Adenosine receptor A3 [6]): 9.00 |
| CNC(=O)[C@]12C[C@@H]1[C@@H](n1cnc3c(NCc4cc(Cl)ccc4OCC(N)=O)nc(Cl)nc31)[C@H](O)[C@@H]2O | – | 6.10 | – | – |
| CNC(=O)[C@]12C[C@@H]1[C@@H](n1cnc3c(NCc4ccc(N)cc4)nc(Cl)nc31)[C@H](O)[C@@H]2O | – | – | 22 | Displacement (Adenosine receptor A2a [2]): 28% |
| OC[C@H]1O[C@@H](n2cnc3c(NCc4cccc(I)c4)nc(Cl)nc32)[C@H](O)[C@@H]1O | 0 | – | 16 | pKi (Adenosine receptor A1): 7.77 |
| OC[C@H]1O[C@@H](n2cnc3c(NC4CC4c4ccccc4)ncnc32)[C@H](O)[C@@H]1O (some centres not stated) | 101 | 5.60 | 26 | pKi (Adenosine receptor A3 [6]): 6.40 |
| CNC(=O)[C@]12C[C@@H]1[C@@H](n1cnc3c(NCc4ccccc4C)nc(Cl)nc31)[C@H](O)[C@@H]2O | – | 5.42 | 24 | – |
| CNC(=O)[C@]12C[C@@H]1[C@@H](n1cnc3c(NCc4cc(I)ccc4OC)nc(Cl)nc31)[C@H](O)[C@@H]2O | – | 6.37 | 46 | – |
| COc1ccc(Cl)cc1CNc1ncnc2c1ncn2[C@@H]1O[C@H](CO)[C@@H](O)[C@H]1O | – | 6.40 | 57 | – |
| OC[C@H]1O[C@@H](n2cnc3c(NCc4cccnc4)ncnc32)[C@H](O)[C@@H]1O | 100 | 5.64 | – | pKi (Adenosine receptor A1): 7.38; pKi (Adenosine receptor A3 [3]): 8.35; pKi (Adenosine receptor A3 [6]): 6.54 |
| Cc1ccccc1CNc1ncnc2c1ncn2[C@@H]1O[C@H](CO)[C@@H](O)[C@H]1O | 100 | – | – | pKi (Adenosine receptor A3 [6]): 7.42 |
| CNC(=O)[C@]12C[C@@H]1[C@@H](n1cnc3c(NCc4cccc(C#CCO)c4)nc(Cl)nc31)[C@H](O)[C@@H]2O | – | – | 28 | Displacement (Adenosine receptor A2a [2]): 56% |
| CNC(=O)[C@]12C[C@@H]1[C@@H](n1cnc3c(NCc4cc(I)ccc4Cl)nc(Cl)nc31)[C@H](O)[C@@H]2O | – | 6.32 | 58 | – |
| CNC(=O)C12C[C@@H]1[C@@H](n1cnc3c(NCc4cccnc4)nc(Cl)nc31)[C@H](O)[C@@H]2O (single isomer, unassigned) | – | – | 4 | Displacement (Adenosine receptor A2a [2]): 33% |
| CNC(=O)[C@H]1O[C@@H](n2cnc3c(NCc4cccc(I)c4)ncnc32)[C@H](O)[C@@H]1O | – | – | 0 | – |
| OC[C@H]1O[C@@H](n2cnc3c(NCc4cccc(I)c4)ncnc32)[C@H](O)[C@@H]1O | 46 | – | 58 | pKi (Adenosine receptor A1): 8.13 |
